Assay results published in PMC3653324 (Translational stroke research, 2012).
pIC50: −log10 of the molar value.

Key:
H4IIE cells [1] = format: cell-based; conditions: 24 hr
Caspase 3 = assay: CeeTox apoptosis; format: cell-based, rat; conditions: H4IIE cells; for Caspase 3 Activity (Index/Dose): dose: dose at which the index was seen; for Caspase 3 Activity (Index/Dose): index: index of RFU
H4IIE cells [2] = assay: CeeTox analysis composite; format: cell-based, rat; conditions: for TC50 for all general toxicity measures (range over endpoints): H4IIE cells, 24 hr, range across CeeTox endpoints
H4IIE cells [3] = assay: CeeTox cellular ATP content; conditions: 24 hr
H4IIE cells [4] = assay: CeeTox cell mass; conditions: 24 hr
H4IIE cells [5] = assay: CeeTox membrane toxicity; conditions: 24 hr, α-GST leakage
[6] = tested on: Intracellular glutathione (GSH); assay: CeeTox intracellular glutathione; conditions: H4IIE cells
8-Isoprostane (8-ISO) = assay: CeeTox lipid peroxidation measured as 8-isoprostane; conditions: H4IIE cells, 8-ISO score
P-glycoprotein (PgP) = assay: P-glycoprotein; format: cell-based, rat; conditions: H4IIE cells, MTT, 24 hr, single exposure concentration (20 or 50 μM), without CSA
S. typhimurium TA989 = assay: Ames test for mutagenicity, frame-shift strain; format: cell-based; conditions: first TA98 column; for TA98+S9: with S9, up to 10 μM; for TA98−S9: without S9, up to 10 μM
CYP1A2 = biological target: T1, CYP1A2 (Homo sapiens, UniProt P05177); assay: Cloe Screen Cytochrome P450 Inhibition assay; format: in vitro ADME; conditions: for CYP1A2 inhibition classification: classified from IC50
T1 sequence (P05177 1-516): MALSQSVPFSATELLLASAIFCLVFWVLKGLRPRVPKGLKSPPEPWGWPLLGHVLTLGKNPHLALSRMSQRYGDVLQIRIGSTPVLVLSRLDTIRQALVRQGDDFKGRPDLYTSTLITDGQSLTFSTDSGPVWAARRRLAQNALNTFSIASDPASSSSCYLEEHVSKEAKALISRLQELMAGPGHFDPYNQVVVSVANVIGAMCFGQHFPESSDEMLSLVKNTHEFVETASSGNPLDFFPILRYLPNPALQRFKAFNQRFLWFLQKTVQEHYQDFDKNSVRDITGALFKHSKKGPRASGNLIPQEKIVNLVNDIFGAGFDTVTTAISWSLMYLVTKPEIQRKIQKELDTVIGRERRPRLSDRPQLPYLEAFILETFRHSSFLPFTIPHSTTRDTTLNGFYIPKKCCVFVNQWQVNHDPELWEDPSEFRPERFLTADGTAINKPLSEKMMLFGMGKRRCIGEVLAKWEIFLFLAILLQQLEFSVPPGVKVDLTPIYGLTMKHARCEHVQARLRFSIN

CYP2C9 = CYP2C9 (Homo sapiens, UniProt P11712); assay: Cloe Screen Cytochrome P450 Inhibition assay; format: in vitro ADME
CYP3A4 = CYP3A4 (Homo sapiens, UniProt P08684); assay: Cloe Screen Cytochrome P450 Inhibition assay; format: in vitro ADME
CYP2D6 = CYP2D6 (Homo sapiens, UniProt P10635); assay: Cloe Screen Cytochrome P450 Inhibition assay; format: in vitro ADME
Method in brief: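 Run blinded. […] Metabolite formation was monitored by LC-MS/MS. IC50 was calculated from the decrease in metabolite formation relative to vehicle control. Quinidine served as positive control inhibitor.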

CYP2C19 = CYP2C19 (Homo sapiens, UniProt P33261); assay: Cloe Screen Cytochrome P450 Inhibition assay; format: in vitro ADME
P-glycoprotein (MDR1) = assay: BBB penetration; format: in vitro ADME, canine; conditions: dog, MDCK-MDR1
Method in brief: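 MDCK cells transfected with human MDR1 (P-gp) were grown to a confluent monolayer over 4 days. Test compound was added apically, and A→B transport was followed over 60 min; B→A transport was also measured. Compound on each side was quantified by GC/MS. Papp was calculated for both directions, and efflux ratio = Papp B→A/Papp A→B. High BBB potential: Papp A→B ≥3.0×10⁻⁶ cm/s and efflux <3.0.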

CYP3A4, sequence (P08684 2-503): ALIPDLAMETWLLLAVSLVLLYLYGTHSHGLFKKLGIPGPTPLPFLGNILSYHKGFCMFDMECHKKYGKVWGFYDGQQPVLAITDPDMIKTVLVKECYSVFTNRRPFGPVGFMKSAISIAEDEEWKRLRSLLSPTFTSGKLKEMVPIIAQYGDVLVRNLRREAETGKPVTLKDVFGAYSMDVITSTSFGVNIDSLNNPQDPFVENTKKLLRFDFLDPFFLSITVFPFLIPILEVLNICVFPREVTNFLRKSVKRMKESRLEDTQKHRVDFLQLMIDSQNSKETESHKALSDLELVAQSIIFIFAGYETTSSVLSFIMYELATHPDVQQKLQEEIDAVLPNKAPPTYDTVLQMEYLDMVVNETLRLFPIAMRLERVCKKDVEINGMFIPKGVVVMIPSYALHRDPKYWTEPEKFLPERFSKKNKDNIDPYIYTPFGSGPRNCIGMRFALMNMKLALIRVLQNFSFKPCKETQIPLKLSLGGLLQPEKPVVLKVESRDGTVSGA
CYP2C9, sequence (P11712 whole entry): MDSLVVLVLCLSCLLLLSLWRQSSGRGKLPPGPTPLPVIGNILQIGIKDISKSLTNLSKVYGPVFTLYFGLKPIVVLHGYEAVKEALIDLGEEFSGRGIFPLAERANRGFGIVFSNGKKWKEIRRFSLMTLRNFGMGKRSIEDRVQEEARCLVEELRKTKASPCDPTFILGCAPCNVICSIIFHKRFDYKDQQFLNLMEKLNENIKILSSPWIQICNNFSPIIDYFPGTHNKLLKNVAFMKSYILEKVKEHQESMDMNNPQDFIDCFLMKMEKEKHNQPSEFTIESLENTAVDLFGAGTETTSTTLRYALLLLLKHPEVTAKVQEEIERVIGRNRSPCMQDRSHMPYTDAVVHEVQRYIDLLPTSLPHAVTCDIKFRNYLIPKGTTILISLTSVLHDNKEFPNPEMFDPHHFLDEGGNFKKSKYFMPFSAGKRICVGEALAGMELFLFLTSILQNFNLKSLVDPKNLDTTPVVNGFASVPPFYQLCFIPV
CYP2C19, sequence (P33261 whole entry): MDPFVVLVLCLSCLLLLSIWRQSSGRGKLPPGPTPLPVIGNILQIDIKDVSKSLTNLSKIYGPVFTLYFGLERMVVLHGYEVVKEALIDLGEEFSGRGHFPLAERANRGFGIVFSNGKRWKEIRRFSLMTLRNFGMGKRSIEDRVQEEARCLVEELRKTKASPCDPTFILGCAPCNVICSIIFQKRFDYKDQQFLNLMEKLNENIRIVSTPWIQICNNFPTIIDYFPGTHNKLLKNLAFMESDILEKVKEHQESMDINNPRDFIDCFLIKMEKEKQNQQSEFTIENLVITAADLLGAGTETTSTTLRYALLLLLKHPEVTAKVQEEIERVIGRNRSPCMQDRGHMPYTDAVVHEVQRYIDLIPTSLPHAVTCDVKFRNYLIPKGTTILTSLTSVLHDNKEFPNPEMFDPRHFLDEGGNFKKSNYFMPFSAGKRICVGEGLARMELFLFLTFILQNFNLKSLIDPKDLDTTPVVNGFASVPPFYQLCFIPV
CYP2D6, sequence (P10635 whole entry): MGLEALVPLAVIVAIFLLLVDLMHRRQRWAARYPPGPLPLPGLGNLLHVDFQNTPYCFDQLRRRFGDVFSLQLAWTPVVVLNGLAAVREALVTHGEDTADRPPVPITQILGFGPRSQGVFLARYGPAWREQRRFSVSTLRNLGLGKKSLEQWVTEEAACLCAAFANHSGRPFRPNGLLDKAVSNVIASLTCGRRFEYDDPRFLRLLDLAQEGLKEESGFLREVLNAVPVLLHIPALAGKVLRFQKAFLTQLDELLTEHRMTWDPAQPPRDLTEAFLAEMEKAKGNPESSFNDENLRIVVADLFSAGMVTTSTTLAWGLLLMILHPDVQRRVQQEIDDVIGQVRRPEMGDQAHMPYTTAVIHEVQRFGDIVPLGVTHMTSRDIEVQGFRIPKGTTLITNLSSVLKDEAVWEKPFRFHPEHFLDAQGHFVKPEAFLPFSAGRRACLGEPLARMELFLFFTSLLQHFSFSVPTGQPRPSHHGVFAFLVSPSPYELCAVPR

| Compound | MTT TC50 (H4IIE cells [1]) [µM] | Caspase 3 Activity (Index/Dose): dose (Caspase 3) | Caspase 3 Activity (Index/Dose): index (Caspase 3) | ATP TC50 (H4IIE cells [3]) [µM] | Cell Mass TC50 (H4IIE cells [4]) [µM] | MemTox TC50 (H4IIE cells [5]) [µM] | Total GSH TC50 [6] [µM] | Membrane Lipid Peroxidation (8-Isoprostane (8-ISO)) | % Control(Compound) (P-glycoprotein (PgP)) [% Control] | TA98+S9 (S. typhimurium TA989) | TA98−S9 (S. typhimurium TA989) | pIC50 (CYP1A2) | pIC50 (CYP2C9) | pIC50 (CYP3A4) | pIC50 (CYP2D6) | pIC50 (CYP2C19) | Papp A→B at 60 min (P-glycoprotein (MDR1)) [×10⁻⁶ cm/s] | efflux ratio at 60 min (P-glycoprotein (MDR1)) | CYP1A2 inhibition classification (CYP1A2) | further results |
| --- | --- | --- | --- | --- | --- | --- | --- | --- | --- | --- | --- | --- | --- | --- | --- | --- | --- | --- | --- | --- |
| CC[C@@]1(O)C(=O)OCc2c1cc1n(c2=O)Cc2cc3ccccc3nc2-1 [CAMPTOTHECIN, camptothecin, reference compound] | 3.2 | 100 | 3 (400–600 = 3) | 5.0 | 3.0 | >300 | 5.0 | 1 (1 = Modest increase with maximum values ≤ 15 pg/mL) | – | – | – | – | – | – | – | – | – | – | – | TC50 for all general toxicity measures (range over endpoints) (H4IIE cells [2]): 3.0 to 5.0 µM; Ctox ranking group: probability of in vivo toxic effects (H4IIE cells [2]; per standard CeeTox criteria): high probability (1–20 high probability); MemTox TC50 (μM) (H4IIE cells [5]; listed as camptothecin): not affected |
| CCc1ccc2oc(-c3ccc(O)c(O)c3)c(O)c(=O)c2c1 [CSMC-9, 6-ethyl-3,3',4'-trihydroxy flavone] | 81 | 300 | 1 (0–200 = 1) | 80 | 82 | >300 | 149 | 0 | 97.0 | Negative (Not mutagenic < 10 μM (NEGATIVE)) | Negative (Not mutagenic < 10 μM (NEGATIVE)) | 4.94 | < 5.00 | < 5.00 | < 5.00 | < 5.00 | 40.9 | 0.19 | – | – |
| Cc1cc(O)c(C(=O)/C=C/c2ccc(O)c(O)c2)cc1C [CSMC-10, 4',5'-dimethyl-2',3,4-trihydroxychalcone] | 83 | 100 | 1 (0–200 = 1) | 75 | 86 | >300 | 144 | 2 (2 = Concentration related increase with maximum values ≥ 15 pg/mL) | 73.4 | Negative (Not mutagenic < 10 μM (NEGATIVE)) | Negative (Not mutagenic < 10 μM (NEGATIVE)) | 5.16 | < 5.00 | < 5.00 | < 5.00 | < 5.00 | – | – | moderate inhibition | – |
| Cc1ccc2oc(-c3ccc(O)c(O)c3)c(O)c(=O)c2c1 [CSMC-11, 6-methyl-3,3',4'-trihydroxy flavone] | >300 | 300 | 1 (0–200 = 1) | 52 | >300 | >300 | >300 | 0 | 80.3 | Negative (Not mutagenic < 10 μM (NEGATIVE)) | Negative (Not mutagenic < 10 μM (NEGATIVE)) | < 4.60 | < 5.00 | < 5.00 | < 5.00 | < 5.00 | 6.67 | 0.12 | – | – |
| COc1cc(-c2ccc(O)c(O)c2)nc2ccccc12 [CSMC-12, 4-methoxy-2-(3,4-dihydroxyphenyl)quinoline] | 293 | – | – | 223 | 208 | >300 | >300 | 1 (1 = Modest increase with maximum values ≤ 15 pg/mL) | 85.9 | Negative (Not mutagenic < 10 μM (NEGATIVE)) | Negative (Not mutagenic < 10 μM (NEGATIVE)) | 5.43 | < 5.00 | < 5.00 | < 5.00 | < 5.00 | – | – | moderate inhibition | – |
| COc1cc(-c2oc3cc(C)c(C)cc3c(=O)c2O)ccc1O [CSMC-15, 6,7-dimethyl-3,4'-dihydroxy-3'-methoxyflavone] | 74 | 300 | 1 (0–200 = 1) | 78 | 79 | >300 | 76 | 0 | 70.8 | Negative (Not mutagenic < 10 μM (NEGATIVE)) | Negative (Not mutagenic < 10 μM (NEGATIVE)) | < 4.60 | < 5.00 | < 5.00 | < 5.00 | < 5.00 | 4.08 | 0.4 | – | – |
| CCOc1cc(-c2ccc(O)c(O)c2)nc2ccccc12 [CSMC-16, 4-ethoxy-2-(3,4-dihydroxyphenyl)quinoline] | 170 | – | – | 162 | 215 | >300 | 243 | 0 | 81.3 | Negative (Not mutagenic < 10 μM (NEGATIVE)) | Negative (Not mutagenic < 10 μM (NEGATIVE)) | 5.40 | < 5.00 | < 5.00 | < 5.00 | < 5.00 | – | – | moderate inhibition | – |
| CC(C)Oc1cc(-c2ccc(O)c(O)c2)nc2ccccc12 [CSMC-17, 4-isopropoxy-2-(3,4-dihydroxyphenyl)quinoline] | 298 | – | – | 217 | 241 | >300 | 295 | 0 | 80.8 | Negative (Not mutagenic < 10 μM (NEGATIVE)) | Negative (Not mutagenic < 10 μM (NEGATIVE)) | 5.13 | < 5.00 | < 5.00 | < 5.00 | < 5.00 | – | – | moderate inhibition | – |
| O=c1cc(-c2cc(O)c(O)c(O)c2)oc2ccccc12 [CSMC-19, 3',4',5'-trihydroxyflavone] | >300 | 300 | 1 (0–200 = 1) | 256 | >300 | >300 | >300 | 2 (2 = Concentration related increase with maximum values ≥ 15 pg/mL) | 88.4 | Negative (Not mutagenic < 10 μM (NEGATIVE)) | Negative (Not mutagenic < 10 μM (NEGATIVE)) | < 4.60 | < 5.00 | < 5.00 | < 5.00 | < 5.00 | 105 | 0.01 | – | – |
| C=C(C)[C@H]1Cc2c(ccc3c2O[C@@H]2COc4cc(OC)c(OC)cc4[C@@H]2C3=O)O1 [ROTENONE, rotenone, reference compound] | 0.19 | – | – | 0.05 | 0.09 | 3.88 | 0.03 | 2 (2 = Concentration related increase with maximum values ≥ 15 pg/mL) | – | – | – | – | – | – | – | – | – | – | – | TC50 for all general toxicity measures (range over endpoints) (H4IIE cells [2]): 0.05 to 3.88 µM |
